Hit rate of the full screen: of about 130,000 compounds, about 1,000 (0.77%) were called active. About 1% were inconclusive and are not listed. This is one part of a sample in which actives are shown more often than they occur.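 Rule for the calls: active = activation at 2 µM above a set limit, confirmed on inspection of the cell images; inconclusive = above the set limit but not confirmed on image inspection; inactive = the rest.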
Assay: activators of insulin promoter-driven GFP, primary screen, imaging, TRM-6 cells (human fetal islet line), eGFP reporter, cell count (AID 1296;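 for activation: share of cells whose green reporter signal exceeds an intensity cutoff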;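 for normalized cell count: cells counted after 48 h compound exposure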)
Conditions: at 2 µM; activation: stronger effect = higher value, plate-scaled: unstimulated 0, stimulated control 100; normalized cell count: measured here: cell count (toxicity)
Summary of the method: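 Assay system: TRM-6 human fetal islet cells, insulin promoter–eGFP reporter; Also added: 0.75 µM tamoxifen as reporter inducer; Schedule: 15 h tamoxifen pre-treatment, 48 h compound treatment at 37 °C; Signal: fixed-cell fluorescence microscopy, eGFP plus Hoechst; Read-out: percent activation from GFP-positive cell fraction; Control set: stimulated and unstimulated wells.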

Row | Structure (SMILES) | activation | normalized cell count [%]
1 | O=S(=O)(c1cccs1)N1CCc2ccccc2C1 | -90.9% (inactive) | 90.9
2 | Cc1cccc2cc(CN(Cc3cccs3)C(=S)NCc3ccco3)c(=O)[nH]c12 | -7.94% (inactive) | 94.8
3 | CN=C1S/C(=C\c2ccc(Sc3ccc(Cl)cc3)o2)C(=O)N1C | -2.7% (inactive) | 43.5
4 | O=C(Nc1ccccc1)c1ccc2nsnc2c1 | 193% (active) | 111
5 | COc1ccc(N2CCN(C(=O)c3ccc4c(Cl)c5c(nc4c3)CCCC5)CC2)cc1 | 0% (inactive) | 94.9
6 | CN1CCC(OC(=O)COc2ccc(Cl)cc2Cl)CC1 | 453% (active) | 63.1
7 | CC1CC(C)CN(C(=O)CSc2ccsc2[N+](=O)[O-])C1 (centres undefined) | 0% (inactive) | 74.7
8 | C=CCN(c1ccc(C(=O)Nc2cc(C)cc(C)c2)cc1)S(C)(=O)=O | 8.11% (inactive) | 119
9 | c1ccc(CC2CCN(c3nc4ccccc4n4cnnc34)CC2)cc1 | -7.14% (inactive) | 111
10 | COc1ccccc1-c1nc(SC)n[nH]1 | -5.26% (inactive) | 131
11 | CCCn1nnnc1NC(=O)COc1ccc(Cl)cc1C | 9.09% (inactive) | 95.5
12 | OC1CSc2nc3ccccc3n2C1 (centres undefined) | 0% (inactive) | 81.8
13 | CN(C)CCCCCN(C)Cc1cc2ccccc2o1 | 319% (active) | 86.1
14 | CC(C)NC(=O)C(=O)N/N=C/c1ccco1 | 0% (inactive) | 130
15 | O=C(CCCN1C(=O)CCC1=O)Nc1ccc(Cl)c(C(F)(F)F)c1 | 444% (active) | 46.3
16 | CC(=O)NCCC(=O)Nc1nc(C)c(Cc2ccc3c(c2)OCO3)s1 | 0% (inactive) | 42.1
17 | Cc1ccc2cc3cc(C(=O)N4CCCCCC4)oc3nc2c1 | 183% (active) | 233
18 | CC(C)COP(=O)(c1ccc(N(C)C)cc1)C(Nc1ccccc1)c1cccnc1 (centres undefined) | 2.94% (inactive) | 145
19 | Cc1cccc(C(=O)N2CCCN(C(=O)c3cccc(C)c3)CC2)c1 | 3.23% (inactive) | 110

Row | Structure (SMILES) | activation | normalized cell count [%]
20 | CN1CCN(C(=O)/C(=C\c2ccc3c(c2)OCO3)NC(=O)c2cccs2)CC1 | -8.33% (inactive) | 121
21 | CCOC(=O)C(NC(=O)CC(C)C)(Nc1sc2c(c1C(N)=O)CCCC2)C(F)(F)F (centres undefined) | 450% (active) | 72.9
22 | CCOC(=O)CNC(=O)CSc1ccc2nnc(-c3cccnc3)n2n1 | 0% (inactive) | 132
23 | COc1cc(/C=N/NC(=O)c2cc(C)n(-c3ccc(F)cc3)c2C)cc(OC)c1O | 129% (inactive) | 121
24 | Cc1nn2c3cc(N4CCOCC4)ccc3nc2c2ccccc12 | 63.5% (inactive) | 79.7
25 | CCOc1nnc(C)c2c(C)n(-c3cccc(Cl)c3)nc12 | 162% (active) | 134
26 | Cc1nn(Cc2ccc(C(=O)N3N=C(C(F)F)CC3(O)C(F)F)cc2)c(C)c1[N+](=O)[O-] (centres undefined) | 4.44% (inactive) | 126
27 | Cc1ccc(S(=O)(=O)c2ccc(Cl)cc2)cc1S(=O)(=O)NC(C(=O)O)C(C)C (centres undefined) | 3.85% (inactive) | 127
28 | CN1/C(=C\C=C2\N=C(c3ccc(F)cc3)OC2=O)C(C)(C)c2ccccc21 | 121% (active) | 53.1
29 | CCCN1CC=C2C(C#N)=C(N)C(C#N)(C#N)C(c3cc(OC)ccc3OC)C2C1 (centres undefined) | 178% (active) | 123
30 | Clc1ccc(-c2nnc(-c3ccccc3)nc2N2CCSCC2)cc1 | -5.41% (inactive) | 97.6
31 | Cc1cccc(CSc2nnc(Cn3c(=O)sc4ccccc43)n2C)c1 | -50% (inactive) | 79.6
32 | COC(=O)c1ccccc1NC(=S)NC(=O)c1ccccc1F | 0% (inactive) | 112
33 | CCC1SC(CC)C(=O)N(CC(=O)NC2CCCCC2)C1=O (centres undefined) | -8.33% (inactive) | 80.9
34 | O=C(CCc1[nH]c2ccccc2c1Sc1ccccc1)N(CCO)CCO | -6.9% (inactive) | 121
35 | COc1ccc(CC(=O)NCc2nnc(SCC(=O)Nc3ncc(C)s3)n2C)cc1 | -5.56% (inactive) | 192
36 | Cc1ccccc1OCCOc1ccc([N+](=O)[O-])cc1/C=N/n1cnnc1 | 107% (inactive) | 5.92
37 | Cc1noc(C)c1CCC(=O)O | 5.56% (inactive) | 134
38 | COc1cc(OC)cc(-c2nc3ccccc3c(=O)n2NC(=O)c2cccnc2Cl)c1 | -5.56% (inactive) | 107

Row | Structure (SMILES) | activation | normalized cell count [%]
39 | Cc1ccc(C(=O)CSc2nc3ccccc3c(=O)n2N)o1 | -5.26% (inactive) | 137
40 | CCN(CCO)C(=S)Nc1cc(C(=O)OC)ccc1C(=O)OC | 3.45% (inactive) | 127
41 | Cc1ccc(-n2ncc3c(Nc4cccc(C(=O)O)c4)ncnc32)cc1 | 6.67% (inactive) | 45
42 | CC(C)CCNC(=O)CC1C(=O)N(Cc2ccccc2)C(C)c2nc3ccccc3n21 (centres undefined) | 127% (inactive) | 118
43 | CCOc1ccc(N2C(=O)Nc3ccccc3C2(O)C(=O)NCc2ccco2)cc1 (centres undefined) | 0% (inactive) | 74.7
44 | Cc1ccc(NC(=O)c2ccn(C(=O)Nc3ccccc3)n2)c(C)c1 | 0% (inactive) | 123
45 | COc1ccc(C)cc1NC(=O)CSc1ccc(Cl)cc1 | -5.56% (inactive) | 93.7
46 | Cc1cc(C)cc(NC(=O)c2cccc(NC(=O)C3C4CC5OC(=O)C3C5C4)c2)c1 (centres undefined) | 76.7% (active) | 85.6
47 | CC(C)(C)NCCCOc1ccc(Cl)cc1C(C)(C)C | 108% (inactive) | 74
48 | O=C(c1ccc(Cl)c([N+](=O)[O-])c1)N1CCN(c2ccccc2)CC1 | 4.35% (inactive) | 49.2
49 | COc1ccc(N2CCN(C(=O)COc3ccc4c(C)cc(=O)oc4c3)CC2)cc1 | -8.33% (inactive) | 132
50 | CN(c1ccc(OCC(=O)OCC(=O)Nc2cccc([N+](=O)[O-])c2)cc1)S(=O)(=O)c1ccc(F)cc1 | -8.57% (inactive) | 119
51 | NC(=O)c1ccc(CN2CCC(Cc3ccccc3)CC2)cc1 | 347% (active) | 40.1
52 | O=C(CSc1nn(-c2ccc(F)cc2)c(=S)s1)NC1CCS(=O)(=O)C1 (centres undefined) | 5.88% (inactive) | 104
53 | O=C(Nc1ccccc1)OCc1cn(-c2ccc(Cl)cc2)nn1 | 6.06% (inactive) | 118
54 | O=C(NNc1ncnc2c1cnn2-c1ccccc1)c1ccco1 | 500% (active) | 142
55 | CCOc1cc(/C=C2/C(=N)N3OC(C)=CC3=NC2=O)ccc1OC | 6.67% (inactive) | 55.1
56 | COc1ccc(OC)c(CNC(=O)c2cc(=O)[nH]c3ccc(S(=O)(=O)N4CCCC4)cc23)c1 | 0% (inactive) | 73.7
57 | Cn1cc(/C=C/c2nc3ccccc3c(=O)n2-c2cccc([N+](=O)[O-])c2)c2ccccc21 | -9.09% (inactive) | 111

Source: PubChem BioAssay AID1296 (Columbia University Molecular Screening Center, 2008)
